Reference: ChEMBL document CHEMBL2021854, “2-Aminopyrimidine based 4-aminoquinoline anti-plasmodial agents. Synthesis, biological activity, structure-activity relationship and mode of action studies” (Eur J Med Chem, 2012)

Assays:
[1] = Cytotoxicity against african green monkey Vero cells assessed as minimum compound concentration required to causes microscopically detectable alteration of normal cell morphology; type: cell-based; settings: chlorocebus sabaeus
Outline: (§1)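 Confluent, non-proliferating cell cultures were exposed to the compounds. The endpoint was the minimum concentration producing a microscopically detectable alteration of normal cell morphology.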

[2] = system: Human alphaherpesvirus 3; experiment: Antiviral activity against […] expressing thymidine kinase infected in HEL cells assessed as reduction of virus plaque formation after 4 days; type: functional, cell-based; settings: Human alphaherpesvirus 3, strain Oka vaccine, 96 h
[3] = system: Influenza A virus; experiment: Antiviral activity against Influenza A virus H3N2 infected in MDCK cells assessed as reduction visual scoring of virus-induced cytopathogenicity after 4 days; type: functional, organism-based; settings: 96 h
Outline: (§2)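 MDCK monolayers infected with 100 CCID50 of influenza A (H1N1 or H3N2) or influenza B, with varying compound concentrations. Cytopathicity read when untreated infected controls reached complete CPE.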

[4] = system: Human immunodeficiency virus 1; experiment: Antiviral activity against HIV1 infected in human CEM cells assessed as inhibition of virus-induced cytopathic effect after 4 days; type: functional, organism-based; settings: Human immunodeficiency virus 1, CCRF-CEM, 96 h
Outline: (§3)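 CEM T-lymphocytes (~3 × 10^5 cells/ml) were infected with HIV-1 IIIB or HIV-2 ROD at ~100 CCID50, then immediately plated with a range of compound concentrations. Giant cell formation was scored microscopically after 4 days at 37 °C. Cytostatic activity was tested in parallel in uninfected CEM cells.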

[5] = system: Influenza A virus; experiment: Antiviral activity against Influenza A virus H3N2 infected in MDCK cells assessed as inhibition of virus-induced cytopathogenicity after 4 days by colorimetric formazan-based MTS assay; type: functional, organism-based; settings: 96 h
[6] = system: Influenza B virus; experiment: Antiviral activity against Influenza B virus infected in MDCK cells assessed as reduction visual scoring of virus-induced cytopathogenicity after 4 days; type: functional, organism-based; settings: 96 h; outline: as §2
[7] = system: Human betaherpesvirus 5; experiment: Antiviral activity against Human cytomegalovirus Davis infected in HEL cells assessed as inhibition of virus plaque formation after 4 days; type: functional, organism-based; settings: Human betaherpesvirus 5, Davis, 96 h
[8] = system: Sindbis virus; experiment: Antiviral activity against Sindbis virus infected in african green monkey Vero cells assessed as inhibition of virus-induced cytopathogenicity after 4 days; type: functional, organism-based; settings: 96 h
Outline: (§4)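 Confluent HEL, Vero or HeLa monolayers were inoculated with 100 CCID50 of virus in the presence of varying concentrations of compound. Cytopathicity was scored when it reached completion in untreated, virus-infected control cultures.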

[9] = Selectivity index, ratio of CC50 for MDCK cells to IC50 for chloroquine-resistant Plasmodium falciparum K1; type: functional
Outline: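 Selectivity index computed as MTS-based CC50 on MDCK cells divided by IC50 against P. falciparum K1.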

[10] = system: Human alphaherpesvirus 1; experiment: Antiviral activity against thymidine kinase-deficient acyclovir-resistant HSV1 KOS infected in HEL cells assessed as inhibition of virus-induced cytopathogenicity after 4 days; type: functional, organism-based; settings: Human alphaherpesvirus 1, KOS, 96 h
Outline: (§5)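 Confluent HEL or HeLa monolayers infected with 100 CCID50 of virus in the presence of varying compound concentrations.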

[11] = system: HeLa; experiment: Cytotoxicity against human HeLa cells assessed as cell viability by colorimetric formazan-based MTS assay
[12] = system: Coxsackievirus B4; experiment: Antiviral activity against Coxsackie virus B4 infected in african green monkey Vero cells assessed as inhibition of virus-induced cytopathogenicity after 4 days; type: functional, organism-based; settings: Enterovirus B, 96 h; outline: as §4
[13] = system: Human alphaherpesvirus 3; experiment: Antiviral activity against thymidine kinase-deficient […] infected in HEL cells assessed as reduction of virus plaque formation after 4 days; type: functional, organism-based; settings: Human alphaherpesvirus 3, 07-1, HEL, 96 h
[14] = system: Human alphaherpesvirus 2; experiment: Antiviral activity against HSV2 G infected in HEL cells assessed as inhibition of virus-induced cytopathogenicity after 4 days; type: functional, organism-based; settings: Human alphaherpesvirus 2, strain G, 96 h; outline: as §4
[15] = system: Human respirovirus 3; experiment: Antiviral activity against Parainfluenza-3 virus infected in african green monkey Vero cells assessed as inhibition of virus-induced cytopathogenicity after 4 days; type: functional, organism-based; settings: Human respirovirus 3, Vero, 96 h; outline: as §4
[16] = system: Felid alphaherpesvirus 1; experiment: Antiviral activity against Feline herpesvirus infected in cat CRFK cells assessed as inhibition of virus-induced cytopathic effect after 4 days by colorimetric formazan-based MTS assay; type: functional, organism-based; settings: Felid alphaherpesvirus 1, CRFK, 96 h
[17] = system: Plasmodium falciparum; experiment: Antiplasmodial activity chloroquine-sensitive Plasmodium falciparum 3D7 infected in human A+ erythrocytes assessed as inhibition of [3H]-hypoxanthine incorporation after 24 hrs by scintillation counting; type: functional, organism-based
[18] = system: Respiratory syncytial virus; experiment: Antiviral activity against Respiratory syncytial virus infected in human HeLa cells assessed as inhibition of virus-induced cytopathogenicity after 4 days; type: functional, organism-based; settings: 96 h; outline: as §4
[19] = system: Plasmodium falciparum; experiment: Antiplasmodial activity chloroquine-resistant Plasmodium falciparum K1 infected in human A+ erythrocytes assessed as inhibition of [3H]-hypoxanthine incorporation after 24 hrs by scintillation counting; type: functional, organism-based
[20] = system: Plasmodium falciparum; experiment: Resistant factor, ratio of IC50 for chloroquine-resistant Plasmodium falciparum K1 to IC50 for chloroquine-sensitive Plasmodium falciparum 3D7; type: functional
Outline: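 Resistance factor computed as IC50 against K1 divided by IC50 against 3D7, both from the [3H]hypoxanthine incorporation assay.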

[21] = Cytotoxicity against human HEL cells assessed as minimum compound concentration required to causes microscopically detectable alteration of normal cell morphology; type: cell-based; outline: as §1
[22] = system: Mammalian orthoreovirus 1; experiment: Antiviral activity against Reovirus-1 infected in african green monkey Vero cells assessed as inhibition of virus-induced cytopathogenicity after 4 days; type: functional, organism-based; settings: Mammalian orthoreovirus 1, Vero, 96 h; outline: as §4
[23] = system: Influenza A virus; experiment: Antiviral activity against Influenza A virus H1N1 infected in MDCK cells assessed as reduction visual scoring of virus-induced cytopathogenicity after 4 days; type: functional, organism-based; settings: 96 h; outline: as §2
[24] = system: MDCK; experiment: Cytotoxicity against MDCK cells assessed as cell viability by colorimetric formazan-based MTS assay; parameters: species or system Canis lupus familiaris; settings: dog, mdck
Outline: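 Cytotoxicity on MDCK cells; 50% cytotoxic concentration from cell viability measured by colorimetric formazan-based MTS assay.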

[25] = system: Vesicular stomatitis virus; experiment: Antiviral activity against Vesicular stomatitis virus infected in HeLa cells assessed as inhibition of virus-induced cytopathogenicity after 4 days; type: functional, organism-based; settings: 96 h; outline: as §5
[26] = system: Human betaherpesvirus 5; experiment: Antiviral activity against Cytomegalovirus AD-169 infected in HEL cells assessed as inhibition of virus plaque formation after 4 days; type: functional, organism-based; settings: Human betaherpesvirus 5, AD169, HEL, 96 h
[27] = system: Vesicular stomatitis virus; experiment: Antiviral activity against Vesicular stomatitis virus infected in HEL cells assessed as inhibition of virus-induced cytopathogenicity after 4 days; type: functional, organism-based; settings: 96 h; outline: as §5
[28] = system: Influenza B virus; experiment: Antiviral activity against Influenza B virus infected in MDCK cells assessed as inhibition of virus-induced cytopathogenicity after 4 days by colorimetric formazan-based MTS assay; type: functional, organism-based; settings: 96 h
[29] = Cytotoxicity against MDCK cells assessed as minimum compound concentration required to causes microscopically detectable alteration of normal cell morphology; type: cell-based, Canis lupus familiaris; settings: dog; outline: as §1
[30] = Cytotoxicity against human HeLa cells assessed as minimum compound concentration required to causes microscopically detectable alteration of normal cell morphology; type: cell-based; outline: as §1
[31] = system: Human immunodeficiency virus 2; experiment: Antiviral activity against HIV2 infected in human CEM cells assessed as inhibition of virus-induced cytopathic effect after 4 days; type: functional, organism-based; settings: Human immunodeficiency virus 2, CCRF-CEM, 96 h; outline: as §3
[32] = system: Influenza A virus; experiment: Antiviral activity against Influenza A virus H1N1 infected in MDCK cells assessed as inhibition of virus-induced cytopathogenicity after 4 days by colorimetric formazan-based MTS assay; type: functional, organism-based; settings: 96 h
[33] = system: Feline infectious peritonitis virus; experiment: Antiviral activity against FIPV infected in cat CRFK cells assessed as inhibition of virus-induced cytopathic effect after 4 days by colorimetric formazan-based MTS assay; type: functional, cell-based; settings: Alphacoronavirus 1, CRFK, 96 h
[34] = system: Human alphaherpesvirus 1; experiment: Antiviral activity against HSV1 KOS infected in HEL cells assessed as inhibition of virus-induced cytopathogenicity after 4 days; type: functional, organism-based; settings: Human alphaherpesvirus 1, KOS, 96 h; outline: as §5
[35] = system: Punta Toro virus; experiment: Antiviral activity against Punta Toro virus infected in african green monkey Vero cells assessed as inhibition of virus-induced cytopathogenicity after 4 days; type: functional, organism-based; settings: 96 h; outline: as §4
[36] = system: Coxsackievirus B4; experiment: Antiviral activity against Coxsackie virus B4 infected in human HeLa cells assessed as inhibition of virus-induced cytopathogenicity after 4 days; type: functional, organism-based; settings: Enterovirus B, 96 h; outline: as §4
[37] = Cytotoxicity against cat CRFK cells assessed as cell viability by colorimetric formazan-based MTS assay; parameters: species or system Felis catus; settings: crfk
[38] = Inhibition of beta-hematin formation assessed as Ferriprotoporphyrin IX biomineralisation at 1 mg/ml after 24 hrs; type: functional
Outline: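 Hemin chloride (0.5 mg/ml in DMSO) mixed with 0.5 M sodium acetate buffer pH 4.4 and drug or solvent control, incubated 37 °C for 24 h. Pellet washed with DMSO to remove unreacted hemin, dissolved in 0.1 N NaOH, absorbance read at 405 nm; percent inhibition relative to control. Highest concentration tested 1 mg/ml.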

Compound	MCC [1] [µM]	EC50 [2] [µM]	EC50 [3] [µM]	EC50 [4] [µM]	EC50 [7] [µM]	EC50 [8] [µM]	CC50 [11] [µM]	EC50 [12] [µM]	EC50 [14] [µM]	EC50 [15] [µM]	EC50 [18] [µM]	MCC [21] [µM]	EC50 [22] [µM]	EC50 [25] [µM]	EC50 [26] [µM]	EC50 [27] [µM]	MCC [30] [µM]	EC50 [34] [µM]	EC50 [35] [µM]	EC50 [36] [µM]	further results
Cc1nc(NCCNc2ccnc3cc(Cl)ccc23)nc(-c2ccccc2[N+](=O)[O-])c1C(=O)OC(C)C	100	> 20	> 0.8	> 10	> 20	> 20	24.4	> 20	> 100	> 20	> 100	100	> 20	> 100	> 20	> 20	> 100	> 20	> 20	> 100	EC50 [5]: > 0.8 µM; EC50 [6]: > 0.8 µM; Ratio CC50/IC50 [9]: 22.9; EC50 [10]: > 20 µM; EC50 [13]: > 20 µM; EC50 [16]: > 100 µM; IC50 [17]: 0.173 µM; IC50 [19]: 0.096 µM; Ratio IC50 [20]: 0.5555; EC50 [23]: > 0.8 µM; CC50 [24]: 2.2 µM; EC50 [28]: > 0.8 µM; MCC [29]: ≥ 0.8 µM; EC50 [31]: > 2 µM; EC50 [32]: > 0.8 µM; EC50 [33]: > 100 µM; CC50 [37]: > 100 µM
Nc1ncnc2c1ncn2C[C@H](O)CO [(S)-DHPA]	> 250					> 250		> 250		> 250	6		250	22			> 250		> 250	29	
CCOC(=O)c1c(C)nc(NCCCNc2ccnc3cc(Cl)ccc23)nc1C	> 100	9.62	> 4	> 2	8.18	> 100	17.5	> 100	> 100	> 100	> 100	≥ 100	> 100	> 100	8.94	> 100	> 100	> 100	> 100	> 100	inhibition [38]: 66%; EC50 [5]: > 4 µM; EC50 [6]: > 4 µM; Ratio CC50/IC50 [9]: 361.89; EC50 [10]: > 100 µM; EC50 [13]: > 20 µM; EC50 [16]: > 100 µM; IC50 [17]: 0.0631 µM; IC50 [19]: 0.161 µM; Ratio IC50 [20]: 2.548; EC50 [23]: > 4 µM; CC50 [24]: 58.2 µM; EC50 [28]: > 4 µM; MCC [29]: 20 µM; EC50 [31]: > 2 µM; EC50 [32]: > 4 µM; EC50 [33]: > 100 µM; CC50 [37]: > 100 µM
Nc1ccn(C[C@@H](CO)OCP(=O)(O)O)c(=O)n1 [CIDOFOVIR]					0.102		50.8		0.9			> 317			0.369	> 250		0.9			
